CHOP inh: inhibitors of CHOP induction in ER stress response. inhibition, % at 10 µM. CHO-K1 CHOP-promoter luciferase, tunicamycin-induced, 15-18 h. AID 2732. 220,000 compounds, 3.8% hits;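 active means compounds that reduced the stress-induced luciferase reporter signal by more than about 70% of percent inhibition, limit read from the data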;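 further: 0% = tunicamycin plus vehicle and 100% = wells without tunicamycin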
GRIN3A LBD mod: modulates the human NR3A ligand-binding domain | 340,000 compounds, 2.5% hits | NR3A LBD differential scanning fluorimetry, Tm shift; 0% = protein alone, 100% = glycine-bound protein | Tm shift relative to glycine control, % at 25 µM | AID 1259313;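 active means melting temperature shift of at least 10% of the positive control shift, at one fixed dose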
T cruzi repl: blocks replication of Trypanosoma cruzi; T. cruzi beta-gal in NIH3T3, luminescence, 90 h; inhibition, % (test concentration not listed); 300,000 compounds, 1.4% hits;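 active means mean inhibition across valid replicates above about 55%, limit read from the data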;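 further: signal also drops with host cell toxicity which is not excluded here; 0% = plate median of DMSO wells and 100% = zero luminescence signal; higher percent means less beta-gal luminescence so fewer parasites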
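Incubation – ≥90 h infection period, 3 h prior cell attachment · System – NIH/3T3 fibroblasts plus reporter T. cruzi · Doses – compound pinned at 50 nL/well, DMSO · Read-out basis – percent inhibition of parasite-derived β-gal signal · Signal – luminescent β-galactosidase signal after 60 min lysis · Also added – 5000 T. cruzi trypomastigotes/well · Medium – Low-serum DMEM with 2% FBS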
CSC inhib: cancer stem cell inhibition | cancer stem cell-like cells viability, luminescence | inhibition, % at 7.5 µM | 300,000 compounds, 1.1% hits; in the data active means inhibition above about 75%; tested in HMLE shEcad cells
Beta apoptosis: beta cell apoptosis inhibition. 300,000 compounds, 0.8% hits. AID 435005. protection from apoptosis, % (concentration not given with the values). INS-1E cytokine-induced death, ATP luminescence, 48 h; percent of positive-control rescue, neutral wells zero;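 active means Every replicate reaches about 75%, or at least half do and their mean reaches it too, limit read from the data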;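 further: 0% = cytokine-treated negative control wells and 100% = positive control rescue; higher means more ATP so stronger rescue from cytokine killing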
PREPL inh: inhibits the human prolyl oligopeptidase-like enzyme. Q4J6C6. recombinant PREPL, fluorescence polarization activity-based probe. inhibition, % at 5.96 µM. 320,000 compounds, 0.68% hits; in the data active means inhibition above about 43%;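 further: 0% = enzyme with DMSO and 100% = wells lacking enzyme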
Target sequence (Q4J6C6 whole entry, looked up): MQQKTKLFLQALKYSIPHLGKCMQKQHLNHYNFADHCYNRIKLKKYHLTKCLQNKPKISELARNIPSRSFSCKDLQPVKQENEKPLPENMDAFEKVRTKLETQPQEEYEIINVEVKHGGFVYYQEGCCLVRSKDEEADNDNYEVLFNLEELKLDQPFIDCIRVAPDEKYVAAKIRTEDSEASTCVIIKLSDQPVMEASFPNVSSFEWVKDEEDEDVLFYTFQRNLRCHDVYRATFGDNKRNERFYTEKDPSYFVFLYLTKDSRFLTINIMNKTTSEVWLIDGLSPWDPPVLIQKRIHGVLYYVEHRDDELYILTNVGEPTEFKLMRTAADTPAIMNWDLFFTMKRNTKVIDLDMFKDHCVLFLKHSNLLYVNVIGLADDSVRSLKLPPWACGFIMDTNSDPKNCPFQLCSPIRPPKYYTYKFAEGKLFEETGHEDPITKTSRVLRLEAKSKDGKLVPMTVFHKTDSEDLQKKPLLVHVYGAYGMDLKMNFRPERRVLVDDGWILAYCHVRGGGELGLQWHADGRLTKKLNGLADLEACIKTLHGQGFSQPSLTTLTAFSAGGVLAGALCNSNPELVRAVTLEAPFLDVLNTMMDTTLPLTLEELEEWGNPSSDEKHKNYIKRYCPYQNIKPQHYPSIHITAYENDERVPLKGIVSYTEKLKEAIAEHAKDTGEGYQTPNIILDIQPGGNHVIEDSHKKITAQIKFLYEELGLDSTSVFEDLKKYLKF
The depositor's hits bear a star; nt = no result shown. Rows were chosen to be rich in hits. Some 6.7% of all compounds tested hit in one or more screens of this group.

SMILES	CHOP inh	GRIN3A LBD mod	T cruzi repl	CSC inhib	Beta apoptosis	PREPL inh
CCOc1ccc(S(=O)(=O)N2CCC(C(=O)NCc3ccncc3)CC2)cc1Cl	nt	1.2	4.7	-7.0	nt	-6.5
COc1ccc(OC)c(-c2nc(CN3CCCCC3c3cccnc3)c(C)o2)c1 (centres undefined)	-0.1	1.4	59.4*	-4.5	5.6	13.7
Cc1ccc(NC(=O)Nc2sc(=S)n(C)c2C)cc1	-6.1	12.2*	-18.6	-13.2	1.1	16.6
Cc1sc2nc(C3CC3)nc(NCCNS(C)(=O)=O)c2c1C	12.4	2.7	-9.6	-5.0	-3.4	1.0
O=C1c2cc(O)cc(O)c2C(=O)c2c1cc(O)c([C@@H](CO)CCO)c2O	nt	0.8	-7.0	-7.2	6.7	2.3
Cc1ccc(S(=O)(=O)NN=C2C3CC4CC(C3)CC2C4)cc1[N+](=O)[O-]	16.7	-2.6	-3.5	-18.0	-0.1	-3.3
Cc1cc(C(=O)COc2ccc(F)cc2Br)c(C)n1C1CC1	nt	4.0	nt	nt	nt	nt
O=C(Oc1c(Cl)cc(Cl)c2cccnc12)c1cccs1	62.2	-9.2	75.3*	121.4*	75.0*	12.8
O=C(Nc1cc(Cl)cc(Cl)c1)C(c1ccccc1)N1CCCCC1 (centres undefined)	24.0	-7.7	21.4	19.6	-0.4	-9.4
COc1ccc(C(=O)Nc2cc(C)nn2-c2nc3ccccc3[nH]2)c(OC)c1	-14.6	1.6	61.5*	-12.1	10.7	3.7
COc1ccc(CCNCc2cc(C)n(-c3ccc(OC)cc3)c2C)cc1	nt	1.1	65.5*	20.2	10.7	-1.4
Cc1nn(C)c(C(=O)Nc2ccc(S(=O)(=O)NC34CC5CC(CC(C5)C3)C4)cc2)c1Br	60.9	-2.4	59.2*	nt	36.3	-6.2
CSc1ccccc1NC(=O)C(=O)c1c[nH]c2ccccc12	18.8	21.4*	1.0	26.3	10.6	3.8
O=C(CCn1cccn1)N1CCCC(N2CCN(c3cccc(Cl)c3)CC2)C1 (centres undefined)	nt	-2.0	20.1	-4.9	5.7	nt
Cc1cc(C)cc(NC(=O)Cn2c(=O)oc3cc(S(=O)(=O)N4CC(C)CC(C)C4)ccc32)c1 (centres undefined)	82.7*	-2.5	-7.5	14.3	-15.6	0.7
N/C(=N\OC(=O)Nc1ccccc1)c1ncc([N+](=O)[O-])s1	-50.5	35.8*	9.2	15.8	10.3	25.6
Cc1ccc(NC(=O)c2nc[nH]c2C(=O)NCCCCCNC(=O)OC(C)(C)C)cc1	nt	-9.4	nt	26.0	12.0	16.3
CC(C)c1cc(C(=O)N2CCN(C(c3ccccc3)c3ccccc3)CC2)no1	81.6*	-2.9	7.5	6.2	2.0	5.7
CCc1ccc(N2C(=O)C3C4CCC(C4=C(C)C)C3C2=O)cc1 (centres undefined)	49.6	-6.1	8.4	-3.3	-2.3	2.7
O=S(=O)(NCc1ccccc1)NCc1ccccc1	72.5*	-0.8	-17.7	-11.1	-11.2	-1.9
Cc1ccc(OCC(=O)NC(=S)Nc2ccccn2)c(Br)c1	nt	2.2	0.8	-7.0	-6.0	-1.2
c1ccc(-c2nc3ccccc3o2)nc1	-2.4	0.9	-3.3	-1.6	0.5	6.7
Cc1nn(C)cc1S(=O)(=O)N1CCCCC1C (centres undefined)	nt	-0.5	-5.0	-6.5	-5.5	4.8
CC(=O)Nc1ccc(C#Cc2ccc(NC(C)=O)cc2)cc1	15.9	28.9*	-3.2	31.6	-5.0	16.6
CCCCNc1ncnc2[nH]ncc12	nt	-0.8	nt	nt	nt	nt
SMILES	CHOP inh	GRIN3A LBD mod	T cruzi repl	CSC inhib	Beta apoptosis	PREPL inh
COC(=O)c1ccc(C(=O)Nc2ccc3nc(-c4ccncc4)[nH]c3c2)cc1	nt	15.4*	-17.3	nt	nt	-0.8
O=C(CNc1cccc(Cl)c1)c1ccc(Cl)cc1	74.9*	-0.1	5.7	-12.1	-6.9	13.8
Cc1cccc(NC(=O)Nc2cccc(C#N)c2)n1	31.7	0.0	11.8	1.0	-8.1	-6.1
Cc1ccc(-c2csc3nc[nH]c(=S)c23)cc1	10.8	-2.7	36.6	10.2	8.8	1.3
O=C(COC(=O)C1CC1)Nc1ccc(S(=O)(=O)N2CCOCC2)cc1	nt	-0.9	nt	-10.8	-2.9	3.3
CC1CC2=C(NC(=S)NC2c2cccc(F)c2)/C(=C/c2cccc(F)c2)C1 (centres undefined)	86.3*	2.2	58.6*	nt	nt	nt
O=C1NC(=Nc2cccc(O)c2)S/C1=C\c1cccc([N+](=O)[O-])c1	nt	13.4*	-4.5	5.4	nt	15.2
O=[N+]([O-])c1cc(CN2CCCC2)c2cccnc2c1O	18.1	-15.6	nt	33.5	4.7	-0.9
COc1ccc(C)c2sc(N(CCN(C)C)C(=O)c3ccc4ccccc4c3)nc12	nt	-1.4	-3.7	16.6	-2.8	19.6
CCOC(=O)c1c(-c2ccc(F)cc2)csc1NC(=O)CCN1CCOCC1	12.2	-0.1	5.9	-7.3	-3.9	-0.3
COc1ccc(/C=N/N=C/c2ccc(OC)c(O)c2)cc1O	-6.8	-24.8	0.2	-4.9	0.1	6.4
COc1ccc(-c2sc3cc4c(cc3c2-c2ccc(OCCN3CCOCC3)cc2)OCO4)cc1	nt	-1.7	nt	124.9*	7.7	15.2
O=C1/C(=C\c2cc([N+](=O)[O-])ccc2O)SC(=S)N1Cc1ccc(Cl)cc1	nt	-15.5	-1.3	104.4*	4.0	-76.8
O=C(N/N=C/c1ccc(F)cc1)c1ccccc1	-20.4	-17.1	-4.9	1.5	0.7	11.3
Cc1c(Cl)ccc2c(C(=O)NC(C)c3ccncc3)cc(-c3ccncc3)nc12 (centres undefined)	79.4*	nt	49.9	4.9	8.8	-7.9
O=C(Nc1cc(C(=O)N2CCN(c3ccccc3O)CC2)ccc1Cl)c1cccs1	nt	0.2	-17.7	-12.8	6.0	11.9
COc1cccc(C(=O)COc2ccc3ccc(=O)oc3c2)c1	-13.3	15.7*	-5.0	11.9	-10.9	-0.2
Cc1c(Cl)cccc1NC(=O)CC1Sc2ccccc2NC1=O (centres undefined)	1.2	10.3*	-8.2	0.4	5.6	0.3
O=C(CSc1ccc2ccccc2c1)Nc1ccc(S(=O)(=O)Nc2nccs2)cc1	29.3	13.4*	-29.2	-2.7	-0.8	-2.0
COc1ccc(CCNC(=O)c2sc3cc(C)ccc3c2Cl)cc1	3.6	12.4*	-12.6	12.6	-6.6	2.5
CC1(C)CC(C)(O)P(=O)(c2ccccc2)O1 (centres undefined)	-3.4	-0.9	nt	-9.3	7.3	11.6
Cc1cc(OCC(=O)Nc2ccccc2N2CCCCC2)ccc1C(C)C	nt	1.8	36.6	30.1	13.0	5.3
